Marks after values point to notes of the source that are not given here.
How the values were obtained:
[1] = Ga complex with N3O3 configuration, 1.5 h; cited from earlier work
[2] = biological target: apo-transferrin (apoTf) (Homo sapiens, UniProt P02787); assay: Stability assessment in apoTf solution; type: in vitro ADME; settings: 74 kBq/100 μL added to same volume of 0.2 mM apoTf in 200 mM sodium bicarbonate buffer pH 7.4 (ApoTf 0.1 mM), 37 °C, 5% CO2, RP-TLC, mean ± SD (n = 5)
Method in brief: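 [67Ga]-labelled test compound was HPLC-purified and taken up in D-PBS(−). 74 kBq/100 μL was mixed with an equal volume of 0.2 mM (stock) apoTf in 200 mM sodium bicarbonate, pH 7.4. The mix was held at 37 °C under 5% CO2. At 3 and 24 h, 5 μL aliquots were analysed by RP-18 TLC in 0.1% aqueous TFA/MeCN with 0.1% TFA (2:3).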

Sequence of apo-transferrin (apoTf) (P02787 20-698): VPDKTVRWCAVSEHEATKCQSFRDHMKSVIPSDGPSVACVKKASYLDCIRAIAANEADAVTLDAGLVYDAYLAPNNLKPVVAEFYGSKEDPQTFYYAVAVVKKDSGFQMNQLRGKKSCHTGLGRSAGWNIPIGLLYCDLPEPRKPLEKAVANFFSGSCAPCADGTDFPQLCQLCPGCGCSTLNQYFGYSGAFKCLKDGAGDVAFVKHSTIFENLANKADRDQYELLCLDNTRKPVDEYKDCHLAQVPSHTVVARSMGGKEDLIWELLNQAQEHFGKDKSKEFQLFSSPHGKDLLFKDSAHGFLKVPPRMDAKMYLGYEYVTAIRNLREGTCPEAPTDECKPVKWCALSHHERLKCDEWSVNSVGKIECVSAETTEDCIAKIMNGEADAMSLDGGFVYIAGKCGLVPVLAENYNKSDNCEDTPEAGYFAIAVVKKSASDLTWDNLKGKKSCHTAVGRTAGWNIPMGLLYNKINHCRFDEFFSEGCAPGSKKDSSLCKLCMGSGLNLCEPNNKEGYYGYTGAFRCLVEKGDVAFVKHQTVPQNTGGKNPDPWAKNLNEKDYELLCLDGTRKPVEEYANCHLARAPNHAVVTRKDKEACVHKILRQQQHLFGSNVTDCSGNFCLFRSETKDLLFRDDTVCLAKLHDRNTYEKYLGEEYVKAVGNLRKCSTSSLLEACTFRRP

Row | SMILES | Ga complex decomposed in human serum [1] [%] | Stability of 67Ga-labeled model chelators, ApoTf (0.1 mM), 3 h [2] | Stability of 67Ga-labeled model chelators, ApoTf (0.1 mM), 24 h [2]
1 | O=C(O)CN1CCOCCN(CC(=O)O)CCN(CC(=O)O)CC1 [oxo-DO3A] | > 80 | – | –
2 | CCCCNC(=O)CCC(C(=O)[O-])N1CCN(CC(=O)[O-])CCN(CC(=O)[O-])CCN(CC(=O)[O-])CC1.[67Ga+3] (centres unmarked) [[^67Ga]Ga-DOTAGAM^Bu] | – | 80.0 ± 1.3 ^b ^c ^d | 27.5 ± 4.6 ^b ^c ^d
3 | O=C([O-])CN1CCN(CC(=O)[O-])CCN(Cc2ccc([N+](=O)[O-])cc2)CCN(CC(=O)[O-])CC1.[67Ga+3] [[^67Ga]Ga-p-NO2-Bn-DO3A] | – | 93.8 ± 0.6 ^b | 67.5 ± 0.6 ^b
4 | CCCCNC(=O)CN1CCN(CC(=O)[O-])CCN(CC(=O)[O-])CCN(CC(=O)[O-])CC1.[67Ga+3] [[^67Ga]Ga-DO3AM^Bu] | – | 87.4 ± 0.5 ^b ^c | 43.1 ± 1.1 ^b ^c
5 | O=C([O-])CN1CCN(CC(=O)[O-])CCN(CC(=O)[O-])CCN(CC(=O)[O-])CC1.[67Ga+3] [[^67Ga]Ga-DOTA, reference compound] | – | 96.4 ± 0.2 | 89.6 ± 0.5
6 | O=C([O-])CN1CCN(CC(=O)[O-])CCN(CC(=O)[O-])C(Cc2ccc([N+](=O)[O-])cc2)CN(CC(=O)[O-])CC1.[67Ga+3] (centres unmarked) [[^67Ga]Ga-p-NO2-Bn-DOTA (A)] | – | 95.1 ± 1.2 ^d ^e ^f | 90.3 ± 0.7 ^c ^d ^e ^f

From PMC9713862 (ACS Omega, 2022)
